# From the M2OR odorant receptor database
# Target: T1, OR10G8 (Homo sapiens) (UniProt Q8NGN5)
# T1 sequence (whole entry): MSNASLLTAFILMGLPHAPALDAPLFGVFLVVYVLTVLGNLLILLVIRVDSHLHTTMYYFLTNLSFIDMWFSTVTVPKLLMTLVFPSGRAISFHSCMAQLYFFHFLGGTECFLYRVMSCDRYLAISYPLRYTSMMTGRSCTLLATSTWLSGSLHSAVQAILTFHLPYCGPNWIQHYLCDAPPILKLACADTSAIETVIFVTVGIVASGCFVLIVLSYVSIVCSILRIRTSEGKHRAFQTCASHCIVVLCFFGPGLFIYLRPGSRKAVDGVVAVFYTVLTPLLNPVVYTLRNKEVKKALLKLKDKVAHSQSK
# Conditions: stereoisomer not certain
# Summary of the method: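 Transient luciferase assays in mammalian cell lines were common, though methods varied by source. The values come from published papers and their supplementary material, with extra details from the original authors when needed. Responsive refers to a measured signal the original authors judged statistically different from baseline, and non-responsive (inactive) to the remainder.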
# 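Also: active if original authors judged signal statistically different from baseline.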
smiles,measurement,value
CCCCCCCCC(=O)O,odorant receptor agonist call,inactive
